14 molecules from PubChem BioAssay can be followed below.

The nature of experiment [1]: inhibitors of TNFa-induced NFkB p65 translocation, primary screen, imaging, HUVEC, MLSMR starter and 10KST1 sets (AID 438;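 active means inhibition above 20% together with a positive visual image hit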;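 further: compound added about 3h40 before a 20 min TNFalpha stimulation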;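 on inhibition: signal is the nuclear over cytoplasmic p65 intensity ratio per well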). Particulars: HUVEC TNFa-induced p65 nuclear translocation; cell count: measured here: nuclei count (cytotoxicity indicator), at 2.08 µM; inhibition: at 2 µM, stronger effect = higher value, 0% TNFa-plus-vehicle, 100% no-TNFa wells.
Experiment [2] can be described thus: reduction of polyQ htt aggregates in cells – imaging, exon1htt(103Q)mCFP cells, high-content imaging, primary screen (AID 483;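 active means visual image review flags a hit and inhibition of aggregation exceeds 20%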;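 further: compound exposure lasted 3 days before fixation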;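 on nuclei count: percent of the per-plate median nuclei count of sample wells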). Particulars: exon1htt(103Q)mCFP cell line, aggregate imaging, at 2 µM; inhibition of aggregation: stronger effect = higher value; nuclei count: measured here: cell count, toxicity.
A short description of experiment [3]: endothelial E-selectin expression blockers – imaging, HUVEC, immunofluorescence, MLSMR starter and 10KST1 sets, primary screen (AID 487;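 active means visually confirmed hit in the image check and inhibition above 20%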;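 on inhibition: signal is fraction of cell area covered by stained E-selectin grains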;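 on nuclei count: 100% = median nuclei count of all wells on the same plate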). The following applies: HUVEC TNFalpha-induced E-selectin immunofluorescence imaging, at 2 µM; inhibition: stronger effect = higher value; nuclei count: measured here: cell number, toxicity.
For experiment [4], the target named is Voltage-gated potassium channel subunit beta-2 (Rattus norvegicus) (UniProt P62483). Kind of experiment: inhibitors of rat Kvbeta2 reductase activity – biochemical, NADPH fluorescence, primary screen (AID 622;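 active means fluorescence slope higher than the sample average by over 3 SD, cut at about -0.22 in these data, passing the limit was not always enough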;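 further: slope of raw intensity against log time taken from 70 to 1610 s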). Particulars: recombinant KvBeta, 4-cyanobenzaldehyde reduction, at 10 µM, stronger effect = higher value.
Voltage-gated potassium channel subunit beta-2 (Rattus norvegicus), sequence (P62483 whole entry, looked up): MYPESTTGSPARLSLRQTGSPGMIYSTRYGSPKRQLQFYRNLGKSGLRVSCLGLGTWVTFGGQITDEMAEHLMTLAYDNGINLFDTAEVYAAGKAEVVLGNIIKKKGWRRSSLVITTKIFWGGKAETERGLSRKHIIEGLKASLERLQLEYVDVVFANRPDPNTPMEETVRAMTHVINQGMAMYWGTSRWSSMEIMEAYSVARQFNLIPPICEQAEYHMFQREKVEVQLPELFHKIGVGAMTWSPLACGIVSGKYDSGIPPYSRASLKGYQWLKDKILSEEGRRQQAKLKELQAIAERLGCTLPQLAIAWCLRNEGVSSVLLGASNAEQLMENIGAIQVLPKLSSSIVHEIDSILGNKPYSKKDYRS
The target is the same in experiment [5]. Briefly: enhancers of rat Kvbeta2 NADPH turnover – biochemical, NADPH fluorescence, primary screen (AID 623).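 Further: fluorescence intensity change per second fitted from 20 to 320 s.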 Particulars: Recombinant KvBeta, NADPH fluorescence decrease slope, 10 min; at 10 µM; stronger effect = lower value.
Experiment [6] deals with Muscarinic acetylcholine receptor M4 (Homo sapiens) (UniProt P08173). Briefly: M4-linked GIRK flux change, two-sided – cell-based, HEK293 M4/GIRK, thallium flux, BTC-AM, M4 allosteric agonist project, primary screen (AID 625;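 active means fluorescence slope after compound addition differing from the mean of all tested samples at 99.7% confidence, mostly higher but some lower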;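 further: thallium influx through GIRK channels coupled to M4 in HEK293 cells with BTC-AM dye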). Particulars: at 10 µM, actives lie on both sides. The method in brief: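 Material: HEK293 cells with M4 receptor and GIRK channels; Times: cells overnight at 37 °C, BTC-AM loading 1 h, reads 2 min total; Technique: kinetic BTC-AM fluorescence sampled at 1 Hz, 10 s pre-addition baseline; Read-out basis: slope over 15–24 s of trace normalized to starting intensity; Controls: carbachol positive, DMSO negative.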
Muscarinic acetylcholine receptor M4 (Homo sapiens), sequence (P08173 whole entry, looked up): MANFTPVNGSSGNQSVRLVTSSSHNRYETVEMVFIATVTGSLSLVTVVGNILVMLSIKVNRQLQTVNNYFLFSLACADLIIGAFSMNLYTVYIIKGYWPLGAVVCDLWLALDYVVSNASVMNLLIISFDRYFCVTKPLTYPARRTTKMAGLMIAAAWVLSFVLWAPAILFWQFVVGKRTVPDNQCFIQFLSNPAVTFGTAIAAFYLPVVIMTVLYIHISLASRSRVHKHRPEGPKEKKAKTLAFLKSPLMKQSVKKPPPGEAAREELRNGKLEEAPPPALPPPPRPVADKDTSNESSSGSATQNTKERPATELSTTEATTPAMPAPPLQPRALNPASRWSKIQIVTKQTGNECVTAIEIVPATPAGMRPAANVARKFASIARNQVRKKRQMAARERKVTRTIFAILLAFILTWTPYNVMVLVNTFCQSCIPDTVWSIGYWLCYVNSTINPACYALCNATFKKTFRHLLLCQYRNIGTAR

Experiment [7] is described as follows: blockers of RIG-like receptor reporter activation – cell-based, Sendai virus stimulus, luciferase, 10K MLSCN set, TLR/RLR signaling modifier project, primary screen (AID 602276;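 active means inhibition at or above 50% at 10 µM; inactive means inhibition below 50%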;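 further: firefly luciferase from ISG56 promoter only with Renilla not read in this screen; 0% = Sendai virus plus DMSO and 100% = medium plus DMSO without virus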). The following applies: HEK293 RL24 IRF3 luciferase reporter, at 10 µM, stronger effect = higher value. For orientation: A reporter such as luciferase makes a cellular process visible.
Experiment [8] can be described thus: TLR3 IRF3 reporter activation blockers – cell-based, poly I:C stimulus, luciferase, 10K MLSCN set, primary screen (AID 602277;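 active means inhibition of the reporter signal at or above 50%; inactive means inhibition below 50%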). Particulars: HEK293-TLR3 RL24 IRF3 luciferase reporter, at 10 µM, stronger effect = higher value.

The source made the active and inactive calls.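 How the source made its calls, unless noted: active means NADPH fluorescence slope more negative than the mean of all samples by about 3 SD, 99.7% confidence; inactive means the rest.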 Where a SMILES comes first, the peptide text is derived from it. The star is where a group is joined. Boc = CC(C)(C)OC(=O)*

Broadly, the inhibition is the relative decrease from the control value, in per cent. For `CCOc1ncccc1C(=O)Nc1ccc2c(C)cc(=O)oc2c1`, the cell count in experiment [1] is 585. Also, the inhibition in experiment [1] is 5.8% (inactive); in experiment [3] it was -26.9% (inactive); in experiment [7] it was 10.1% (inactive); in experiment [8], 4.34% (inactive). For the same molecule, the inhibition of aggregation in experiment [2] is 10% (inactive). Besides, the figures for the nuclei count in experiment [2] and in experiment [3] were 92.5% and 96.9%, respectively. In addition, the values for the fluorescence slope in experiment [4] and in experiment [6] were -0.535 (inactive) and 0.00712 (inactive), respectively. Besides, the NADPH fluorescence slope in experiment [5] was -3.1e-05 (inactive).
`CC(C)(C)OC(=O)N1CCCC1C(=O)N1CCCC1C(=O)N1CCCC1C(=O)O` (stereo not drawn) (Boc-Pro-Pro-Pro-OH; configuration not given here): the cell count in experiment [1] worked out at 302. Also, the inhibition in experiment [1] was -6.9% (inactive); in experiment [3] it was -59.4% (inactive); in experiment [7], 5.97% (inactive); in experiment [8], 15.3% (inactive). Further, the inhibition of aggregation in experiment [2] was 4.5% (inactive). The nuclei count in experiment [2] is 49.1%; in experiment [3], 102%. In addition, the fluorescence slope in experiment [4] was -0.571 (inactive); in experiment [6], 0.00689 (inactive). Moreover, the NADPH fluorescence slope in experiment [5] was -4.7e-05 (inactive).
On to `COc1ccccc1N1CCN(C(=O)c2oc3cc(C)c(C)cc3c2C)CC1`, for which the cell count in experiment [1] came out at 355. Further, the inhibition is 1.3% (inactive) in experiment [1], -46.9% (inactive) in experiment [3], 21.1% (inactive) in experiment [7] and 15% (inactive) in experiment [8]. Moreover, in experiment [2], the inhibition of aggregation is -10.8% (inactive). Further, the nuclei count in experiment [2] amounted to 101%; in experiment [3] it was 87.3%. Further, the values for the fluorescence slope in experiment [4] and in experiment [6] were -0.546 (inactive) and 0.00423 (inactive), respectively. In addition, in experiment [5], the NADPH fluorescence slope was 2.2e-05 (inactive).
Turning to `COc1ccc2c(=O)c3c(=O)n(Cc4ccco4)c(C(C)C)nc3oc2c1`, the cell count in experiment [1] worked out at 436. The inhibition in experiment [1] was -3.9% (inactive); in experiment [3] it was -15.2% (inactive); in experiment [7], 4.04% (inactive); in experiment [8], 9.95% (inactive). The inhibition of aggregation in experiment [2] is -10.1% (inactive). Besides, the nuclei count in experiment [2] was 91.7%; in experiment [3], 107%. Further, the fluorescence slope in experiment [4] was -0.564 (inactive); in experiment [6] it was 0.00474 (inactive). The NADPH fluorescence slope in experiment [5] was -2.1e-05 (inactive).
Consider `CC(C)CC(=O)CN1C(=O)C2(OCCO2)c2ccccc21`, for which the cell count in experiment [1] came out at 490. In addition, the inhibition in experiment [1] was -2.4% (inactive); in experiment [3], 6.8% (inactive); in experiment [7], 17.6% (inactive); in experiment [8], -9.91% (inactive). For the same molecule, the inhibition of aggregation in experiment [2] is 22.6% (inactive). In addition, the nuclei count in experiment [2] amounted to 100%; in experiment [3], 94.9%. Further, the fluorescence slope was -0.231 (inactive) in experiment [4] and 0.00852 (inactive) in experiment [6]. Further, the NADPH fluorescence slope in experiment [5] is -1.2e-05 (inactive).
Turning to `CCC1Oc2ccccc2N(CC(=O)Nc2ccc(OC)cc2OC)C1=O` (centres undefined), the cell count in experiment [1] worked out at 726. Further, the inhibition in experiment [1] is 44.3% (active); in experiment [3], -57% (inactive); in experiment [7], -2.59% (inactive); in experiment [8], 4.28% (inactive). Further, the inhibition of aggregation in experiment [2] is -17.4% (inactive). Moreover, the nuclei count in experiment [2] came to 117%; in experiment [3], 127%. Moreover, the fluorescence slope in experiment [4] was -0.533 (inactive); in experiment [6], 0.00464 (inactive). For the same molecule, the NADPH fluorescence slope in experiment [5] is -0.000132 (inactive).
Consider `O=C(NCCN1CCOCC1)C1CC(=O)N(c2ccc(F)c(Cl)c2)C1` (centres undefined), for which, in experiment [1], the cell count amounted to 353. Moreover, the inhibition in experiment [1] was -4.7% (inactive); in experiment [3], -63.7% (inactive); in experiment [7], 10.9% (inactive); in experiment [8] it was 10.3% (inactive). In addition, in experiment [2], the inhibition of aggregation is 21.8% (inactive). Further, the nuclei count stood at 76.2% in experiment [2] and 120% in experiment [3]. Moreover, the fluorescence slope in experiment [4] was -0.554 (inactive); in experiment [6], 0.00645 (inactive). In addition, in experiment [5], the NADPH fluorescence slope is -3.9e-05 (inactive).
Take `CCC(C)NC(=O)C1(C)CCC(=O)N1Cc1ccccc1OC` (centres undefined): the cell count in experiment [1] came to 406. Also, the inhibition in experiment [1] was -14.1% (inactive); in experiment [3], -15.7% (inactive); in experiment [7] it was 12.9% (inactive); in experiment [8] it was 22.5% (inactive). Also, in experiment [2], the inhibition of aggregation was -3.9% (inactive). Further, the nuclei count amounted to 105% in experiment [2] and 93.9% in experiment [3]. Also, the values for the fluorescence slope in experiment [4] and in experiment [6] were -0.512 (inactive) and 0.00751 (inactive), respectively. Further, the NADPH fluorescence slope in experiment [5] was 0.000141 (inactive).
As for `CC(C(=O)NCCCN1CCOCC1)n1cccc1C(=O)c1ccccc1` (centres undefined), in experiment [1], the cell count was 572. In addition, the inhibition in experiment [1] was 2.7% (inactive); in experiment [3], -1.5% (inactive); in experiment [7] it was 17.2% (inactive); in experiment [8] it was 17% (inactive). For the same molecule, in experiment [2], the inhibition of aggregation is -8.2% (inactive). For the same molecule, the nuclei count in experiment [2] stood at 104%; in experiment [3], 94.2%. Further, the fluorescence slope in experiment [4] was -0.549 (inactive); in experiment [6], 0.00579 (inactive). Besides, the NADPH fluorescence slope in experiment [5] is -3.4e-05 (inactive).
Regarding `CCN(C(=O)CN1CCN(c2ccccc2OC)CC1)c1c(N)n(Cc2ccccc2)c(=O)[nH]c1=O`, the cell count in experiment [1] was 471. For the same molecule, the inhibition was 1.1% (inactive) in experiment [1], -52.2% (inactive) in experiment [3], 9.1% (inactive) in experiment [7] and 25.4% (inactive) in experiment [8]. Further, the inhibition of aggregation in experiment [2] is -18.1% (inactive). Besides, the values for the nuclei count in experiment [2] and in experiment [3] were 63.9% and 102%, respectively. Also, the fluorescence slope was -0.424 (inactive) in experiment [4] and 0.00639 (inactive) in experiment [6]. Moreover, the NADPH fluorescence slope in experiment [5] was -0.000102 (inactive).
`C=CCOc1nc(N2CCCC2)nc(N2CCCC2)n1`: the cell count in experiment [1] came out at 579. In addition, the inhibition in experiment [1] is -7.6% (inactive); in experiment [3], 23.8% (inactive); in experiment [7], 10.7% (inactive); in experiment [8] it was 14.3% (inactive). Moreover, the inhibition of aggregation in experiment [2] was 4.8% (inactive). Moreover, the nuclei count came out at 109% in experiment [2] and 84.1% in experiment [3]. For the same molecule, the results for the fluorescence slope in experiment [4] and in experiment [6] were -0.551 (inactive) and 0.00552 (inactive), respectively. Moreover, the NADPH fluorescence slope in experiment [5] was -8.3e-05 (inactive).
`CC(NC(=O)c1ccco1)C(c1cccs1)N1CCN(c2ccc(F)cc2)CC1` (centres undefined): the cell count in experiment [1] is 519. Moreover, the inhibition in experiment [1] was -0.2% (inactive); in experiment [3], -22.2% (inactive); in experiment [7] it was 11.9% (inactive); in experiment [8] it was 12.2% (inactive). In addition, the inhibition of aggregation in experiment [2] is -0.1% (inactive). Further, the results for the nuclei count in experiment [2] and in experiment [3] were 82% and 114%, respectively. The fluorescence slope was -0.489 (inactive) in experiment [4] and 0.00654 (inactive) in experiment [6]. In addition, the NADPH fluorescence slope in experiment [5] was 0.000157 (inactive).
On to `CC(=O)Nc1cccc(-c2nnc(-c3ccccc3)o2)c1`, for which, in experiment [1], the cell count amounted to 378. In addition, the inhibition in experiment [1] is 0.4% (inactive); in experiment [3], -93.4% (inactive); in experiment [7], -35.6% (inactive); in experiment [8], -134% (inactive). For the same molecule, in experiment [2], the inhibition of aggregation was 4.1% (inactive). Also, the nuclei count was 105% in experiment [2] and 136% in experiment [3]. The fluorescence slope was -0.582 (inactive) in experiment [4] and 0.00721 (inactive) in experiment [6]. Also, in experiment [5], the NADPH fluorescence slope is -3e-05 (inactive).
In the case of `Cc1cccc(NC(=O)CCn2ccnc2C)c1`, the cell count in experiment [1] amounted to 628. For the same molecule, the inhibition in experiment [1] is 1.2% (inactive); in experiment [3], -65.9% (inactive); in experiment [7], 10.5% (inactive); in experiment [8] it was 8.13% (inactive). The inhibition of aggregation in experiment [2] was -6.6% (inactive). The nuclei count is 96.8% in experiment [2] and 93% in experiment [3]. In addition, the fluorescence slope is -0.574 (inactive) in experiment [4] and 0.00688 (inactive) in experiment [6]. Also, the NADPH fluorescence slope in experiment [5] is -5e-05 (inactive).
